Screening results from PubChem.
In the library only some 2.8% were active in any assay of this set; here they are far more common.
PAFAH1B3 FP inh – PAFAH1B3 (human) inhibition; inhibition, % at 3.39 µM; recombinant PAFAH1B3, FP-rhodamine probe, fluorescence polarization; hit rate 0.28% among 340,000; Q15102;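 active = inhibition above the screen-wide average of all tested compounds plus 3 SD, cut at about 25% in these data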
PAFAH1B2 FP inh – inhibitors of human PAFAH1B2; P68402; recombinant PAFAH1B2, FP-rhodamine activity probe, fluorescence polarization; inhibition, % at 3.39 µM; hit rate 1.2% among 340,000;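 active = inhibition above the mean of all tested compounds plus 3 SD, cut at about 24% in these data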
Target sequence (P68402 whole entry, looked up): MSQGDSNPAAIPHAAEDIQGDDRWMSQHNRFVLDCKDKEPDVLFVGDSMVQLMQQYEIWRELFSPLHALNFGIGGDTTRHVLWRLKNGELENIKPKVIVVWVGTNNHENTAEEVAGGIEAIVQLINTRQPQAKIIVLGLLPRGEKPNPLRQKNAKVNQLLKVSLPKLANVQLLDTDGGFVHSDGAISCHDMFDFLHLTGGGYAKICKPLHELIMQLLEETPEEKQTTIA
PAFAH2 inh – PAFAH2 (human) inhibition. Q99487. recombinant PAFAH2, FP-rhodamine activity probe, fluorescence polarization. inhibition, % at 3.39 µM. hit rate 0.99% among 340,000;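 active = inhibition above the mean over all tested compounds plus 3 SD, cut at about 30% in these data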;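 also: inhibitors block probe labeling of enzyme so polarization drops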
ASAP1 GAP inh – ASAP1 ArfGAP inhibition; ASAP1-stimulated ARF1 GTP hydrolysis, GDP FP detection; hit rate 0.19% among 360,000; Q9ULH1; inhibition, % at 16.5 µM; AID 624377; in the data active = inhibition above about 25%
pPAFAH inh – pPAFAH (human) enzyme inhibition. Q13093. recombinant pPAFAH, FP-rhodamine probe fluorescence polarization. inhibition, % at 3.39 µM. hit rate 1.5% among 330,000. AID 463082;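 active = inhibition above the mean inhibition across the screen plus 3 SD, cut at about 25% in these data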;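 also: inhibitors block binding of the rhodamine activity-based probe so polarization drops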
Target sequence (Q13093 whole entry, looked up): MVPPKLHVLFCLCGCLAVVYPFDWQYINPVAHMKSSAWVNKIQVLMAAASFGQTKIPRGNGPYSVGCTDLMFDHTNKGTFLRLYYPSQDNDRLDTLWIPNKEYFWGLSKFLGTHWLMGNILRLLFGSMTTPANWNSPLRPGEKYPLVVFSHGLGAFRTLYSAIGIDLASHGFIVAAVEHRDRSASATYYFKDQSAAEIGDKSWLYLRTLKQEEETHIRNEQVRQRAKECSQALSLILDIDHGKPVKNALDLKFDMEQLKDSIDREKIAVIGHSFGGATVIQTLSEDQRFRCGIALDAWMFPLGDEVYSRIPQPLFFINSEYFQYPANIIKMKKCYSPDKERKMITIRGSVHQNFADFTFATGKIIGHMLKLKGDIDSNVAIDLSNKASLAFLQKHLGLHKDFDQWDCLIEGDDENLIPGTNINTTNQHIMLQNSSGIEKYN
ARFGAP1 inhibitor – inhibits rat ARF GTPase activating protein 1 | Q62848 | Arfgap1-stimulated ARF1 GTP hydrolysis, GDP FP detection | inhibition, % at 16.5 µM | hit rate 0.26% among 360,000;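 active = inhibition above a per-plate limit, mean inhibition of low control wells plus 3 SD, cut at about 25% in these data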
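Material: truncated rat Arfgap1 GAP domain; Incubation: compound-enzyme preincubation 20 min, reaction 120 min, detection 60 min, 25 °C; Read-out: percent inhibition of Arfgap1-stimulated GTP hydrolysis; Technique: FP, GDP Alexa 633 tracer displaced from anti-GDP antibody, 620/688 nm; Controls: No-Arfgap1 wells (100%) versus DMSO full-reaction wells (0%); Replication: single well per compound.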
ASAP1 GAP conf – ASAP1 inhibition confirmed; inhibition, % at 16.5 µM; AID 624431; shares compounds with ASAP1 GAP inh; ASAP1-stimulated Arf1 GTPase, GDP fluorescence polarization; hit rate 37% among 620;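 active = mean inhibition over triplicates exceeds the hit threshold derived for the earlier primary screening run, cut at about 25% in these data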
Large screens that a line does not name were inactive (follow-up assays come after a bar, where shown).

CC(C)CC(=O)NC(=S)Nc1ccc(NC(=O)c2cccs2)cc1	ASAP1 GAP inh 25 | ASAP1 GAP conf inactive
CC(NS(=O)(=O)c1ccc(OCC(=O)NCc2cccnc2)cc1)c1ccccc1 (centres undefined)	none
Cn1c(NCc2cccnc2)nc2cc(-c3cccc(C(F)(F)F)c3)sc2c1=O	none (no result: PAFAH1B3 FP inh, PAFAH1B2 FP inh, PAFAH2 inh, pPAFAH inh)
COc1ccc2c(c1)c(=O)oc1cc(OCC(=O)N3CCC(C)CC3)ccc12	none (no result: ASAP1 GAP inh, ARFGAP1 inhibitor)
COc1ccc(C(=O)Nc2nc3cc4c(cc3s2)OCO4)c(OC)c1	ASAP1 GAP inh 31 | ASAP1 GAP conf 41
Cc1ccc(C)c(NC(=O)CCC(=O)NNC(=O)COc2cc(C)ccc2C)c1	none
CCOc1ccc(CCNC(=O)CN2C(=O)NC(CCSC)C2=O)cc1OCC (centres undefined)	ASAP1 GAP inh 28 | ASAP1 GAP conf inactive
CC1CN(S(=O)(=O)c2ccc(NC(=O)c3cc(-c4ccccc4O)n[nH]3)cc2)CC(C)O1 (centres undefined)	ASAP1 GAP inh 26 | ASAP1 GAP conf inactive
S=c1[nH]nc(Cc2cccs2)n1-c1ccccc1Cl	ASAP1 GAP inh 26 | ASAP1 GAP conf inactive
O=C(CSc1nn(-c2ccccc2)c(=S)s1)Nc1ncccn1	ASAP1 GAP inh 26 | ASAP1 GAP conf 44
O=C1CCn2c1c(O)c1ccccc1c2=O	ASAP1 GAP inh 37 (no result: pPAFAH inh) | ASAP1 GAP conf inactive
Cc1cccc(C(=O)OC(C)C(=O)Nc2ccc(S(=O)(=O)N3CCCC3)cc2)c1O (centres undefined)	none
CC1=NN(c2nc(-c3ccccc3)cs2)C(=O)C1	none
Cc1ccc(NC(=O)CSc2ncccc2C(=O)Oc2cccc([N+](=O)[O-])c2)cc1Cl	ASAP1 GAP inh 44 | ASAP1 GAP conf 39
O=C(Nc1ccc(Nc2ccncc2)cc1)c1ccc(Nc2ccnc3ccc([N+](=O)[O-])cc23)cc1	ASAP1 GAP inh 46, ARFGAP1 inhibitor 77 (no result: pPAFAH inh) | ASAP1 GAP conf 75
O=C(N/N=C/c1c(O)ccc2ccccc12)c1cccc(C(F)(F)F)c1	ASAP1 GAP inh 27, pPAFAH inh 30 | ASAP1 GAP conf inactive
O=C(c1ccco1)[C@@H]1[C@@H]2C(=O)N(c3ccc(F)cc3)C(=O)[C@@H]2C2c3ccccc3C=CN21 (some centres undefined)	ASAP1 GAP inh 25 (no result: PAFAH1B3 FP inh, PAFAH1B2 FP inh, PAFAH2 inh) | ASAP1 GAP conf inactive
COc1ccc(C(=O)Nc2ccc(S(=O)(=O)Nc3ncccn3)cc2)cc1OC	none
C[C@@H]1CN([C@@H](C)CO)C(=O)CCCn2nncc2CO[C@@H]1CN(C)C(=O)Nc1ccccc1C(F)(F)F	none (no result: PAFAH1B3 FP inh, PAFAH1B2 FP inh, PAFAH2 inh, pPAFAH inh)
CCCCCCCCNc1nc(Cl)nc(NCCN2CCOCC2)n1	none
CCN1C[C@@H]2[C@@H]3C(=O)N(Cc4ccccc4)C(=O)[C@@H]3[C@](Cc3ccccc3)(C1=O)N2C(=O)c1ccc(Cl)cc1	ASAP1 GAP inh 56 (no result: pPAFAH inh) | ASAP1 GAP conf inactive
COc1cc2c3nnc(-c4ccc(F)cc4)c-3cn(Cc3cccc(C)c3)c2cc1OC	ASAP1 GAP inh 123 | ASAP1 GAP conf 181
CCC(=O)c1ccc(OC(=O)C2CCN(C3=NS(=O)(=O)c4ccccc43)CC2)cc1	ASAP1 GAP inh 27 | ASAP1 GAP conf inactive
CC(=O)NC(c1ccccc1)c1nc(-c2cccc(F)c2)cs1 (centres undefined)	none (no result: PAFAH1B3 FP inh, PAFAH1B2 FP inh, PAFAH2 inh, pPAFAH inh)
CS(=O)(=O)N1CCC(NC(=O)Nc2ccc(OC(F)(F)F)cc2)CC1	none
Cc1cc(NC(=O)c2ccc(C)c([N+](=O)[O-])c2)no1	none
O=S1(=O)N[C@H](Cc2ccccc2)COc2cc(N3CCN(Cc4ccccc4F)CC3)ccc21	none (no result: PAFAH1B3 FP inh, PAFAH1B2 FP inh, PAFAH2 inh, pPAFAH inh)
Cc1cccc(N=Nc2c(N)n[nH]c2-c2ccc(Cl)cc2)c1	ASAP1 GAP inh 26 | ASAP1 GAP conf inactive
CCOc1ccc(CNC(=O)c2nnc(CS(=O)(=O)c3ccccc3)o2)cc1OC	none
C/C=C(/C)C(=O)O[C@@H]1[C@H](OC(=O)C=C(C)C)c2c(ccc3ccc(=O)oc23)OC1(C)C	ASAP1 GAP inh 26 | ASAP1 GAP conf inactive
Cc1ccc2nc3n(c(=O)c2c1)-c1ccccc1C(=O)NC3CC(C)C (centres undefined)	none (no result: PAFAH1B3 FP inh, PAFAH1B2 FP inh, PAFAH2 inh, pPAFAH inh)
C=C1CCN([C@@H](C)C(=O)OCc2cccc(C)c2)S(=O)(=O)c2ccccc21	none
Cc1cc(C)n(/N=C/c2ccco2)c(=O)c1C#N	ASAP1 GAP inh 25 | ASAP1 GAP conf inactive
Nc1ccc(N2CCCCC2)c2nonc12	ASAP1 GAP inh 25 | ASAP1 GAP conf inactive
COc1ccc(C(c2c(C)[nH]n(C(N)=S)c2=O)C(C#N)C#N)cc1 (centres undefined)	none
COc1ccc(Br)cc1C(=O)Nc1ccc(N2CCCC2)cc1	ASAP1 GAP inh 32, ARFGAP1 inhibitor 46 | ASAP1 GAP conf 49
CN(c1ccc(OCC(=O)OCC(=O)Nc2ccccc2)cc1)S(=O)(=O)c1ccc(F)cc1	none
Cc1ccc(C(=O)Nc2cccc(NC(=O)c3ccc(C)c([N+](=O)[O-])c3)n2)cc1[N+](=O)[O-]	ASAP1 GAP inh 28 | ASAP1 GAP conf 28
C=CCN(CC=C)CCOc1cc(C)ccc1[N+](=O)[O-]	ASAP1 GAP inh 25 | ASAP1 GAP conf inactive
Cc1ccc(-c2[nH]nc(N)c2N=Nc2ccccc2C)cc1	ASAP1 GAP inh 27 | ASAP1 GAP conf inactive
CCC1CN(C(=O)N2CCC(C(=O)NCc3cccc(OC)c3OC)CC2)c2cc(C)ccc2O1 (centres undefined)	none
O=C(COC(=O)Cc1ccsc1)NCc1ccc(Cl)cc1	none
O=[N+]([O-])c1ccc(-c2nc(Nc3ccc(O)cc3)c3ccccc3n2)cc1	none (no result: pPAFAH inh)
COc1ccc(C(=O)CSc2cc(C)[nH]c(=O)n2)cc1	none
C[C@H](CO)N1C[C@H](C)[C@@H](CN(C)C(=O)Nc2ccccc2)Oc2c(NC(=O)Nc3ccccc3)cccc2C1=O	none
CSCCC(NC(=O)c1ccccc1)C(=O)NCCc1ccc2c(c1)OCCO2 (centres undefined)	none
COc1cccc(CNC(=O)COc2ccc(C(=O)c3ccccc3)cc2)c1	none
NC(=O)COC(=O)CC(NC(N)=O)c1ccc(Cl)cc1 (centres undefined)	ASAP1 GAP inh 26 | ASAP1 GAP conf inactive
Cc1nn(-c2ccccc2)c(N2CCCC2)c1/C=N/NC(=S)Nc1ccc(F)cc1	ASAP1 GAP inh 27 | ASAP1 GAP conf inactive
CCN1CCN(C(=O)Cn2ncc3c([nH]c4ccccc43)c2=O)CC1	none
Cc1cc(OCC(=O)OCC(=O)NC2CCS(=O)(=O)C2)ccc1Cl (centres undefined)	none (no result: PAFAH1B3 FP inh, PAFAH1B2 FP inh, PAFAH2 inh, pPAFAH inh)
COc1ccc(C2CC(=O)C(c3ccc(Br)cc3)=CN2Cc2ccccc2)cc1 (centres undefined)	none (no result: PAFAH1B3 FP inh, PAFAH1B2 FP inh, PAFAH2 inh, pPAFAH inh)
COc1cc(-c2noc(CCC(=O)NC3CCCCC3)n2)cc(OC)c1OC	none
Cc1cccnc1C1=NOC(Cc2ccccc2)C(=O)N1Cc1ccccc1F (centres undefined)	ASAP1 GAP inh 26 (no result: PAFAH1B3 FP inh, PAFAH1B2 FP inh, PAFAH2 inh, pPAFAH inh) | ASAP1 GAP conf inactive
C=CCN(CC=C)CCOc1ccc(C)cc1[N+](=O)[O-]	none
